# A selection: hits, their analogues and other compounds. The true share with any hit is near 2.2%.
# Hck Nef HTS: human Hck-Nef kinase inhibition; P08631; Recombinant Hck-YEEI plus Nef, Z-Lyte FRET kinase assay; inhibition, % at 20 µM; 0.68% of 220,000 active;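 active = Hck-Nef kinase inhibition above about 50%, limit read from the data; inactive = inhibition below that limit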;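 also: 0% = DMSO with Hck plus Nef and 100% = Hck alone without Nef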
# PERK inhibitor: inhibitors of human PERK kinase; AID 1416; Q9NZJ5; CHO PERK-DD fusion, SEAP luminescence translation reporter; 0.17% of 220,000 active; inhibition, % at 5.6 µM;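 active = inhibition above the mean inhibition of all tested compounds plus 3 SD, set separately per screening campaign, cut at about 2.9% in these data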;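 also: PERK kinase domain activated by AP20187 dimerizer at 100 nM; 0% = DMSO with dimerizer and 100% = rapamycin at 8.4 µM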
# Runt-SMMHC FRET: inhibitors of human RUNX1 Runt domain binding to CBFb-SMMHC | inhibition, % at 20 µM | AID 1434 | Cerulean-Runt/Venus-CBFb-SMMHC FRET ratio 530/480, 1 h | 0.74% of 220,000 active;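 active = mean inhibition across duplicate retests at 20 µM reaching about 50%, limit read from the data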;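 also: 0% = DMSO wells and 100% = wells with excess untagged CBFb-SMMHC; inhibitors lower the FRET ratio by blocking Runt binding to CBFb-SMMHC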
# eIF4E-4G inh: eIF4E/eIF4G interaction inhibition in translation initiation; P63073+Q04637; TR-FRET eIF4E-eIF4GI(517-606) binding, 2 h; inhibition, % at 21.7 µM; 0.37% of 220,000 active;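 active = inhibition above about 30%, limit read from the data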;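 also: 0% = full FRET control wells and 100% = background wells lacking eIF4GI fragment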
# RanGTP-Imp inh: disruptors of Ran-importin-beta complex formation – biochemical, FRET, CFP-Ran, YFP-importin-beta, homogeneous, primary screen. 1.1% of 300,000 active. inhibition, % (no concentration beside the values). cell-free CFP-Ran/YFP-importin-beta FRET ratio;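 active = more than half of the replicate wells show a fall in the fluorescence ratio signal beyond about 16%, limit read from the data, passing the limit was not always enough; inconclusive = exactly half of the replicate wells pass the set limit; inactive = fewer than half of replicates pass the limit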;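 also: 0% = DMSO wells and 100% = Ran loaded with GDP instead of GTP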
# Runt-CBFb FRET: Runt domain-CBFb interaction inhibition | AID 1496 | Cerulean-Runt/Venus-CBFb FRET ratio 530/480, 1 h | inhibition, % at 20 µM | 0.46% of 220,000 active;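 active = inhibition over about 50% at 20 µM in the single-dose screen, limit read from the data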;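 also: 0% = DMSO wells and 100% = excess unlabeled CBFb competitor control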
#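 Buffer or medium: Tris pH 7.5 buffer with BSA. Assay system: Cerulean-labeled Runt domain protein. Amount: each fluorescent fusion protein 100 nM. Read-out basis: loss of energy transfer signal. Incubation: 1 h compound exposure, room temperature. Probe or stimulus: Venus-CBFb binding partner, 100 nM. Detection: FRET, excitation 422 nm, emission at 530 and 480 nm.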
# Hck-Nef confirm: confirmation of Hck-Nef kinase inhibitors; shares compounds with Hck Nef HTS; Recombinant Hck-YEEI:Nef, Z-Lyte FRET kinase assay; calls only at 10 µM; 28% of 1,300 active; AID 463188;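 active = average inhibition of at least 50%, with Z-scores no higher than 3 in both the phospho-tyrosine peptide and fluorescence counterscreens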
# * hit, by the source's call; i = inactive; ? = inconclusive; . = not tested or not shown; + = active, no number.
SMILES,Hck Nef HTS,PERK inhibitor,Runt-SMMHC FRET,eIF4E-4G inh,RanGTP-Imp inh,Runt-CBFb FRET,Hck-Nef confirm
COCCCn1c(=NC(=O)c2ccccc2)c(C#N)cc2c(=O)n3cccc(C)c3nc21,82*,-1,88*,0,49*,24,i
Nc1nn2cc(-c3ccc(Br)cc3)nc2c2ccccc12,64*,-1,1,-2,-4,0,i
CC(C)[C@H](CO)Nc1nc(Nc2ccc(Cl)c(C(=O)O)c2)c2ncn(C(C)C)c2n1,65*,.,3,-4,4,1,+
CCN1CCN(Cc2ccc(NC(=O)c3ccc(C)c(NC(=O)c4ccnnc4)c3)cc2C(F)(F)F)CC1,55*,.,1,-7,0,2,i
CCN(CC)c1ccc(/C=N\NC(N)=O)cc1,2,0,29,-5,-5,2,.
S=c1[nH]nc(-c2ccco2)n1/N=C/c1ccc(Cl)c(Cl)c1,5,0,10,2,4,9,.
Oc1ccc(Cl)cc1N=Nc1ccccc1,.,.,.,.,2,.,.
Cc1ccc(O)c(C(=O)c2cnn(C(=O)Cc3csc(C)n3)c2)c1,74*,0,3,2,.,-2,+
CCSc1nc2c(cnn2-c2ccccc2)c(=O)n1N,59*,1,1,4,0,0,+
CCOC(=O)c1cc2nc(Nc3ccc(OC)cc3)sc2s1,51*,0,14,5,1,2,i
O=c1cc(-c2ccccc2Cl)oc2cc(O)cc(O)c12,2,1,-2,4,0,-3,.
Cc1ccc(NC(=O)Cn2nc(-c3ccccc3)nc2-c2ccccc2)c(C)c1,12,0,-4,-2,2,-5,.
COC(=O)CNC(=O)COC(=O)/C=C/c1ccc2ccccc2n1,27,0,-2,3,27*,2,.
O=C(CCCn1cc([N+](=O)[O-])cn1)NCc1ccccc1,-13,1,0,2,1,2,.
O=C(O)CC1S/C(=N/N=C/c2ccc(-c3ccc(Cl)c([N+](=O)[O-])c3)o2)NC1=O (stereo not drawn),119*,0,24,1,4,38,i
O=C(Nc1nc2ccc(S(=O)(=O)N3CCCCC3)cc2s1)c1ccncc1,1,-1,-10,-6,-1,0,.
NC(=O)CC(NC(=O)Cc1cccc2ccccc12)c1ccc(NCC2CC2)c([N+](=O)[O-])c1 (stereo not drawn),18,.,-4,-2,3,-3,.
CSc1nc(SCCO)c2sc3nc(-c4ccco4)c4c(c3c2n1)CC(C)(C)OC4,78*,1,-46,12,4,-12,i
NC(=S)N/N=C/c1coc2c(ccc3ccccc32)c1=O,61*,1,-1,10,-3,0,+
O=C(OCC(=O)N1CCN(C(=O)c2ccco2)CC1)c1cc(-c2ccco2)nc2ccccc12,6,-1,-11,27,-4,3,.
COCCNC(=O)c1cc2c(=O)n3cccc(C)c3nc2n1C,.,.,11,.,-3,2,.
Cc1cccn2c(=O)c3cc(C(=O)NCC(C)C)sc3nc12,.,.,.,.,-4,.,.
Cc1cc2nc(-c3ccc(SCc4ccc(C(=O)O)cc4)nc3)[nH]c2cc1C,74*,0,-3,-1,3,3,+
N#C/C(=C\c1ccc(F)cc1)C(=O)NC1CCS(=O)(=O)C1 (stereo not drawn),.,.,.,.,-5,.,.
COc1ccc(N2CCN(CCNC(=O)c3ccc4c(c3)[nH]c(=S)n3c5ccccc5nc43)CC2)cc1,51*,0,0,14,1,5,i
SMILES,Hck Nef HTS,PERK inhibitor,Runt-SMMHC FRET,eIF4E-4G inh,RanGTP-Imp inh,Runt-CBFb FRET,Hck-Nef confirm
Cc1ccc(-n2c(=O)c3cc4c(=O)n(-c5ccc(C)c(C)c5)c(=O)c4c(C(=O)c4ccc(C(=O)O)cc4)c3c2=O)cc1C,92*,0,-42,64*,2,32,.
COc1ccc(CCNC(=O)COc2coc(CN3c4ccccc4CC3C)cc2=O)cc1OC (stereo not drawn),.,.,.,.,3,.,.
COC(=O)Cc1[nH]n(-c2nc3ccccc3s2)c(=O)c1C(C)=Nc1ccc(Cl)cc1,64*,1,-11,3,2,2,i
CCc1ccc(OCc2ccc(C(=O)O)o2)cc1,.,.,.,.,0,.,.
Cc1ccc(O)c(NC(=O)c2ccccc2-c2ccccc2C(=O)O)c1,.,.,.,.,1,.,.
Cc1ccc2cc(/C=N/NC(=O)c3ccccc3O)c(Cl)nc2c1,-1,0,-2,-1,-1,3,.
C=C(C)CN(CC)C(=O)CSc1nc2ncc(Cl)cc2[nH]1,-1,0,-2,-2,-6,-1,.
Cc1cc(O)ccc1Nc1nc(-c2sc(N)nc2C)cs1,62*,0,4,0,0,16,+
COCCOc1cc(N)c(Cl)cc1Cl,29,1,-2,3,1,0,.
O=C(O)c1ccc(-n2cccc2/C=N\NC(=O)c2cc3cc(Br)ccc3o2)cc1,54*,-1,-7,29,-3,8,i
CCSc1ncc(/C=N/Nc2ccc(Cl)cc2)n1C,1,-1,-8,3,-1,-3,.
CCC1CCCCN1CCCNC(=O)CNC(=O)c1nn(-c2ccc(OC)c(Cl)c2)c(=O)c2ccccc12 (stereo not drawn),.,.,.,.,-7,.,.
OCCC1CN(Cc2c(F)cccc2Cl)CCN1C1CCCCC1 (stereo not drawn),25,0,0,0,4,0,.
CCC(=O)N1CC2(C)CN(C(=O)CC)CC(C)(C1)C2,3,0,3,-6,17*,-1,.
N#C/C(=C\c1ccc(OC(=O)c2ccc(Cl)s2)cc1)c1nc2ccccc2[nH]1,56*,0,-66,23,2,-60,+
CCc1ccc(Nc2ncnc3nc[nH]c23)cc1,63*,-1,2,3,-3,0,+
O=C(O)c1cccnc1Sc1ccccc1Cl,11,3.2*,-7,1,?,0,.
O=C(NCc1ccco1)/C(=C/c1ccc(Br)cc1)NC(=O)c1ccco1,.,.,.,.,23*,.,.

# Compound activity deposited in PubChem by several laboratories.
